Experiment [1] in a line: reducers of endogenous Her2 protein level, primary screen, SKBR3 breast tumor cells, AlphaScreen, ATP viability (AID 461;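 active means Her2 level under about 52% in both replicate screens, with viability over 70% of control, limit read from the data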;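 on Her2 level: lower value means less Her2 protein in the cells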;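 on viability: percent of carrier control wells set as 100% viability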). Conditions: 18-24 h, measured here: SKBR3 viability, ATP luminescence, at 10 µM.
For experiment [2], the target named is Receptor tyrosine-protein kinase erbB-2 (Homo sapiens) (UniProt P04626). Described as above. Conditions: 18-24 h, at 10 µM, stronger effect = lower value.
Receptor tyrosine-protein kinase erbB-2 (Homo sapiens), sequence (P04626 whole entry, looked up): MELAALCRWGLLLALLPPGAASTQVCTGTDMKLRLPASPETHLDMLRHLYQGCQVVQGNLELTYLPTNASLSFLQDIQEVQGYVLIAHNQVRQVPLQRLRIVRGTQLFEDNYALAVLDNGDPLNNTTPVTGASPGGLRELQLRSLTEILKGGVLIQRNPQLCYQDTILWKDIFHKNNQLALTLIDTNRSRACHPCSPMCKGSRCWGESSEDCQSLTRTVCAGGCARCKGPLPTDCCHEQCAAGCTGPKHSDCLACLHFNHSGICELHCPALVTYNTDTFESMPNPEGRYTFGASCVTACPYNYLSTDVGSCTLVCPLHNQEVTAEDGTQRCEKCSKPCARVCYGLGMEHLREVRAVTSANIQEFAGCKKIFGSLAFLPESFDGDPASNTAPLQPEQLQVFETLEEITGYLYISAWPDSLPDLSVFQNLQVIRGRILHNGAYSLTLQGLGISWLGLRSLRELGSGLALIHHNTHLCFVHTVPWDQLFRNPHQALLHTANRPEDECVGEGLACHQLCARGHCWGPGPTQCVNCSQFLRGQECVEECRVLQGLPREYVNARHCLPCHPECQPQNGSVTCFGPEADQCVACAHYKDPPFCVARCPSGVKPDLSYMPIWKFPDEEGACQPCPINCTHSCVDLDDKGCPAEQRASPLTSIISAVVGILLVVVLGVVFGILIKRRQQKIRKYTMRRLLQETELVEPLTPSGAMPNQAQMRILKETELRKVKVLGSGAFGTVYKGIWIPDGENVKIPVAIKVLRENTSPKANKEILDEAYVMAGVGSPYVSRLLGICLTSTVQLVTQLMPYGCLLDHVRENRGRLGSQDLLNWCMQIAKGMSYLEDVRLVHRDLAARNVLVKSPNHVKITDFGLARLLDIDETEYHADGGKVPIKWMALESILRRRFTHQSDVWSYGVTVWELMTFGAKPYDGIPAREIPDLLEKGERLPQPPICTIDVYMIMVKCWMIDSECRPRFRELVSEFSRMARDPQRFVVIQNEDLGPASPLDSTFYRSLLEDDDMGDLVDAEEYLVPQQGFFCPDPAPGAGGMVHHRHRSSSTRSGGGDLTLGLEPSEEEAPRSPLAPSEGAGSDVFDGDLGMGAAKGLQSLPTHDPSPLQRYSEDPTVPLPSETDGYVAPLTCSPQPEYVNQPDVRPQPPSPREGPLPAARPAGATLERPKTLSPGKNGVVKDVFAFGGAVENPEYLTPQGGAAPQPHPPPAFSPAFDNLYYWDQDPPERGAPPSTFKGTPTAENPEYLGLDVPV
Experiment [3] is described as follows: SK-BR-3 cell growth inhibitors, pilot screen, 24 h, human (AID 572;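 active means viability at or below 10% of carrier control in both of two separate runs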;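 further: compound exposure lasted between 18 and 24 h rather than exactly 24 h; 100% = carrier-treated control wells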). As to conditions: SK-BR-3 viability, CellTiter-Glo luminescence, at 10 µM, stronger effect = lower value. Background: In ATP-based viability assays light output follows the ATP content of the culture.
Experiment [4] is described as follows: HUVEC growth inhibition – cell-based, human, primary screen (AID 575;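 active means viability at or below 30% in both replicate assays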;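 further: 100% = median of untreated cell wells with 0.1% DMSO on each plate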). As to conditions: HUVEC proliferation, CellTiter-Glo luminescence, 72 h; at 10 µM; stronger effect = lower value. In a few lines:
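Assay system: Primary human umbilical vein endothelial cells | Quantity: 1250 cells per well | Medium: Supplemented EBM, 2% fetal bovine serum | Detection: CellTiter-Glo luminescence measuring cellular ATP | Read-out: % viability vs DMSO wells | Plate: Collagen-coated 384-well format | Times: 72 h exposure, 37 °C, 5% CO2, 30 min RT equilibration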

Experiment [5] is described as follows: growth inhibitors of H69AR lung tumor, primary screen, human, duplicate replicates (AID 580;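 active means viability at or under a set limit in both replicates, limit being median viability minus 3 SD, cut at about 48% in these data, passing the limit was not always enough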;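 further: 100% = mean luminescence of untreated wells and 0% = no signal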). As to conditions: H69AR lung tumor cells viability, ATP luminescence, 72 h; at 10 µM; stronger effect = lower value.
The nature of experiment [6]: reversal of MRP1-mediated doxorubicin resistance, pilot screen, H69AR cells, doxorubicin co-treatment (AID 601;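 active means viability loss from added drug above about 55%, and viability with drug at most 40%, in both replicates, limit read from the data, passing the limit was not always enough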). Conditions: CellTiter-Glo, 72 h, at 10 µM; for differential viability (reversal): stronger effect = higher value.
Experiment [7] is described as follows: 384-well plate pilot, post-Golgi transport modulator project, inhibition of yeast transport mutant growth (AID 636; in the data active means inhibition above about 31%). Conditions: absorbance 615 nm, about 18 h, stronger effect = higher value.
The nature of experiment [8]: growth suppression of yeast trafficking mutant, preliminary HTS, modulators of trafficking downstream of Golgi apparatus project, 1536-format plate, OD 615 nm (AID 637). As to conditions: yeast transport mutant growth, absorbance 615 nm, 18 h; stronger effect = higher value.
Setting [9] is: H69AR cells + 2 uM doxorubicin, measured here: viability with 2 uM doxorubicin, stronger effect = lower value.
[10] abbreviates: H69AR cells, compound alone cytotoxicity.

Active and inactive are the calls of the source. Unless noted, no stated cut-off is given here; in the data, active means inhibition above about 30%; inactive means the rest.

Turning to `COc1ccc(CCNC(=O)CN(c2ccccc2OC)S(C)(=O)=O)cc1`, the viability (usually a read-out of living cells in per cent, often relative to untreated cells) was 112% in experiment [1]; 112% (inactive) in experiment [3]; 93.5% (inactive) in experiment [4]; 99.9% (inactive) in experiment [5]; 84.3% in experiment [6] (setting [9]); 99.9% in experiment [6] (setting [10]). The Her2 level in experiment [2] was 99.5% (inactive). Also, the differential viability (reversal) in experiment [6] (H69AR cells + 2 uM doxorubicin) was 15.6% (inactive). Moreover, the inhibition (in general, the change of the read-out against control, counted positive when it falls) in experiment [7] is -2.08% (inactive); in experiment [8] it was -1.48% (inactive).
Regarding `O=C(CCCn1c(=S)[nH]c2cc3c(cc2c1=O)OCO3)N1CCN(c2ccccc2F)CC1`, the viability in experiment [1] was 77%; in experiment [3], 77% (inactive); in experiment [4] it was 68% (inactive); in experiment [5], 83.7% (inactive); in experiment [6] (setting [9]), 93.6%; in experiment [6] (setting [10]), 83.7%. Moreover, in experiment [2], the Her2 level was 95% (inactive). In experiment [6] (H69AR cells + 2 uM doxorubicin), the differential viability (reversal) is -9.88% (inactive). In addition, the inhibition was -4.32% (inactive) in experiment [7] and -2.95% (inactive) in experiment [8].
Consider `CSC(=O)CC(=O)NC(=O)c1ccccc1`, for which the viability was 102% in experiment [1]; 102% (inactive) in experiment [3]; 108% (inactive) in experiment [4]; 97.9% (inactive) in experiment [5]; 104% in experiment [6] (setting [9]); 97.9% in experiment [6] (setting [10]). In addition, in experiment [2], the Her2 level is 97% (inactive). For the same compound, the differential viability (reversal) in experiment [6] (H69AR cells + 2 uM doxorubicin) is -5.79% (inactive). For the same compound, the inhibition was -1.05% (inactive) in experiment [7] and 5.74% (inactive) in experiment [8].
For `CC1(C)Cc2noc(N)c2C(C)(C)N1OC(=O)c1cccs1`, the viability was 103% in experiment [1]; 103% (inactive) in experiment [3]; 99.1% (inactive) in experiment [4]; 102% (inactive) in experiment [5]; 94.2% in experiment [6] (setting [9]); 102% in experiment [6] (setting [10]). Moreover, in experiment [2], the Her2 level is 95.5% (inactive). Further, in experiment [6] (H69AR cells + 2 uM doxorubicin), the differential viability (reversal) was 8.28% (inactive). In addition, the inhibition in experiment [7] was -4.08% (inactive); in experiment [8], -5.08% (inactive).
In the case of `CCOC(=O)CN1C2=NCCN2c2ccccc21`, the viability in experiment [1] is 89.5%; in experiment [3], 89.5% (inactive); in experiment [4], 96.1% (inactive); in experiment [5], 99% (inactive); in experiment [6] (setting [9]), 88.1%; in experiment [6] (setting [10]), 99%. Moreover, in experiment [2], the Her2 level was 82% (inactive). For the same compound, the differential viability (reversal) in experiment [6] (H69AR cells + 2 uM doxorubicin) was 10.9% (inactive). Moreover, the inhibition in experiment [7] is -2.63% (inactive); in experiment [8] it was -4% (inactive).
Consider `CC(C)COc1ccc(C(=O)OCCN2CCOCC2)cc1`, for which the viability in experiment [1] was 98.5%; in experiment [3] it was 98.5% (inactive); in experiment [4], 118% (inactive); in experiment [5], 98.2% (inactive); in experiment [6] (setting [9]), 95.3%; in experiment [6] (setting [10]), 98.2%. Moreover, the Her2 level in experiment [2] is 101% (inactive). For the same compound, in experiment [6] (H69AR cells + 2 uM doxorubicin), the differential viability (reversal) is 2.9% (inactive). Moreover, the figures for the inhibition in experiment [7] and in experiment [8] were -2.86% (inactive) and -3.65% (inactive), respectively.
Regarding `CC(=O)c1ccc2c3c(cccc13)C(=O)N(c1c(C)nn(C)c1C)C2=O`, the viability is 99% in experiment [1]; 99% (inactive) in experiment [3]; 112% (inactive) in experiment [4]; 104% (inactive) in experiment [5]; 104% in experiment [6] (setting [9]); 104% in experiment [6] (setting [10]). The Her2 level in experiment [2] is 108% (inactive). Also, the differential viability (reversal) in experiment [6] (H69AR cells + 2 uM doxorubicin) was 0.09% (inactive). Besides, the inhibition was 1.07% (inactive) in experiment [7] and 1.31% (inactive) in experiment [8].
`Cc1cc(NC(=O)CSc2nnc(C3CC3)n2C)no1`: the viability was 91% in experiment [1]; 91% (inactive) in experiment [3]; 92.4% (inactive) in experiment [4]; 100% (inactive) in experiment [5]; 100% in experiment [6] (setting [9]); 100% in experiment [6] (setting [10]). The Her2 level in experiment [2] is 80% (inactive). For the same compound, the differential viability (reversal) in experiment [6] (H69AR cells + 2 uM doxorubicin) is 0.235% (inactive). Further, the inhibition in experiment [7] was -0.53% (inactive); in experiment [8], -2.91% (inactive).
Regarding `CCOC(=O)COc1ccc(S(=O)(=O)N2CCc3ccccc3C2)cc1`, the viability in experiment [1] was 111%; in experiment [3] it was 111% (inactive); in experiment [4], 9.96% (active); in experiment [5], 96.7% (inactive); in experiment [6] (setting [9]), 83%; in experiment [6] (setting [10]) it was 96.7%. The Her2 level in experiment [2] was 102% (inactive). Besides, the differential viability (reversal) in experiment [6] (H69AR cells + 2 uM doxorubicin) was 13.7% (inactive). In addition, the inhibition was -1.97% (inactive) in experiment [7] and 0.65% (inactive) in experiment [8].
As to `CC(C)=CCSc1nnc(CCNC(=O)OC(C)(C)C)o1`, the viability in experiment [1] is 96%; in experiment [3] it was 96% (inactive); in experiment [4], 87.2% (inactive); in experiment [5], 96.6% (inactive); in experiment [6] (setting [9]), 79.3%; in experiment [6] (setting [10]), 96.6%. Besides, in experiment [2], the Her2 level was 85.5% (inactive). Also, the differential viability (reversal) in experiment [6] (H69AR cells + 2 uM doxorubicin) is 17.2% (inactive). Moreover, the inhibition in experiment [7] was -4.8% (inactive); in experiment [8], 16.6% (inactive).
Take `O=C(CC(Cc1ccccc1)C(=O)O)NCCc1ccc2c(c1)OCO2` (stereo not given): the viability in experiment [1] was 90.5%; in experiment [3] it was 90.5% (inactive); in experiment [4], 92% (inactive); in experiment [5], 100% (inactive); in experiment [6] (setting [9]), 80.8%; in experiment [6] (setting [10]), 100%. Besides, the Her2 level in experiment [2] was 122% (inactive). Further, in experiment [6] (H69AR cells + 2 uM doxorubicin), the differential viability (reversal) is 19.3% (inactive). Further, the inhibition in experiment [7] was -3.82% (inactive); in experiment [8], -7.17% (inactive).
As for `Cn1c(=O)c2c(nc(NCc3ccco3)n2C/C=C/c2ccccc2)n(C)c1=O`, the viability was 100% in experiment [1]; 100% (inactive) in experiment [3]; 89.3% (inactive) in experiment [4]; 101% (inactive) in experiment [5]; 96.1% in experiment [6] (setting [9]); 101% in experiment [6] (setting [10]). Besides, in experiment [2], the Her2 level is 84.5% (inactive). The differential viability (reversal) in experiment [6] (H69AR cells + 2 uM doxorubicin) is 5.26% (inactive). For the same compound, the inhibition in experiment [7] is -1.69% (inactive); in experiment [8], 0.16% (inactive).
As for `CC(CN1CCCCC1)OC(=O)c1ccc2c(c1)OCO2` (stereo not given), the viability in experiment [1] was 104%; in experiment [3], 104% (inactive); in experiment [4], 99.1% (inactive); in experiment [5] it was 94.1% (inactive); in experiment [6] (setting [9]) it was 86.8%; in experiment [6] (setting [10]) it was 94.1%. In addition, the Her2 level in experiment [2] is 96% (inactive). Moreover, in experiment [6] (H69AR cells + 2 uM doxorubicin), the differential viability (reversal) is 7.31% (inactive). Moreover, the inhibition is -4.4% (inactive) in experiment [7] and 6.72% (inactive) in experiment [8].
For the compound `CN(C(=O)c1ccc(S(=O)(=O)NC2CCCC2)cc1)C1CCCCC1`, the viability in experiment [1] is 101%; in experiment [3], 101% (inactive); in experiment [4], 103% (inactive); in experiment [5], 102% (inactive); in experiment [6] (setting [9]), 92.3%; in experiment [6] (setting [10]) it was 102%. For the same compound, in experiment [2], the Her2 level is 87% (inactive). Also, in experiment [6] (H69AR cells + 2 uM doxorubicin), the differential viability (reversal) is 9.82% (inactive). The inhibition in experiment [7] is -3.38% (inactive); in experiment [8], -7.54% (inactive).

The record behind these values is PubChem BioAssay.
